Screening data deposited in PubChem by several laboratories.
Shown are actives, neighbours in structure and some others; about 1.3% of the full set was active somewhere.
GSK3B inh = blocks human GSK3beta kinase activity; GST-GSK3beta kinase, ADP-Glo luminescence, 60 min; stronger effect = lower value; activity score (negative = inhibition), % at 10 µM; actives 0.038% (n = 300,000);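 active = more than half of replicate wells score below -50%, meaning over 50% inhibition versus plate controls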;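 note: 0% = median DMSO wells and -100% = median GW8510 positive control wells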
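Test system: GST-fused GSK3beta enzyme, cell-free | Quantity: 1.6 ng GST-GSK3beta enzyme per well | Reagent: 25 µM ATP with peptide substrate | Schedule: 60 min enzyme reaction, room temperature | Signal: Luminescent ADP-Glo measurement of ADP formed | Read-out basis: Score relative to plate controls | Control set: DMSO and 20 µM GW8510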
Hep lipid drop = hepatic lipid droplet formation modulation. actives 0.4% (n = 240,000). AML12 mouse hepatocytes, oleate lipid droplets, BODIPY imaging. inhibition, % at 6.5 µM;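 active = lipid droplet intensity inhibited by at least 50%, with more than 500 cells counted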
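Test system: AML12 mouse liver cells; schedule: overnight exposure; technique: high-content imaging of BODIPY-stained droplets and DAPI nuclei; read-out: % inhibition of corrected integrated BODIPY droplet signal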
LANA-H2A inh = blocks KSHV LANA binding to histone H2A/H2B; AID 2629; actives 0.6% (n = 320,000); inhibition, % (test concentration not listed); cell-free LANA-H2A/H2B peptide, fluorescence polarization; Q9QR71; in the data active = inhibition mostly above about 10%, no sharp cut-off; inactive = mostly below about 6.7%
TAG inh = inhibitors of triacylglycerol accumulation; AID 651582; H9c2 cells, Nile Red lipid (TAG) fluorescence; cells loaded with 200 µM oleic acid; actives 0.66% (n = 230,000); inhibition, % at 12.5 µM;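 active = pattern-corrected inhibition of lipid staining of at least 50% with the nuclear-stain viability signal not falling by more than 50%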;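 note: 0% = DMSO wells and 100% = triacsin C control wells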
STK33 kinase inh = blocks human STK33 kinase activity; inhibition, % at 10 µM; purified STK33, MBP phosphorylation, ADP-Glo luminescence; Q9BYT3; actives 0.073% (n = 320,000);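 active = inhibition at or above 25%, using the most active replicate where run in duplicate; inactive = inhibition below 25%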
GSK3 alpha inh = inhibitors of human GSK-3 alpha kinase. inhibition, % at 10 µM. AID 2650. ADP-Glo luminescence, 60 min. actives 0.1% (n = 320,000). P49840;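 active = more than half of replicates show inhibition above 20%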;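 note: GST-tagged GSK-3 alpha with peptide substrate and 25 µM ATP; 0% = DMSO neutral wells and 100% = GW8510 positive control wells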
Target sequence (P49840 whole entry, looked up): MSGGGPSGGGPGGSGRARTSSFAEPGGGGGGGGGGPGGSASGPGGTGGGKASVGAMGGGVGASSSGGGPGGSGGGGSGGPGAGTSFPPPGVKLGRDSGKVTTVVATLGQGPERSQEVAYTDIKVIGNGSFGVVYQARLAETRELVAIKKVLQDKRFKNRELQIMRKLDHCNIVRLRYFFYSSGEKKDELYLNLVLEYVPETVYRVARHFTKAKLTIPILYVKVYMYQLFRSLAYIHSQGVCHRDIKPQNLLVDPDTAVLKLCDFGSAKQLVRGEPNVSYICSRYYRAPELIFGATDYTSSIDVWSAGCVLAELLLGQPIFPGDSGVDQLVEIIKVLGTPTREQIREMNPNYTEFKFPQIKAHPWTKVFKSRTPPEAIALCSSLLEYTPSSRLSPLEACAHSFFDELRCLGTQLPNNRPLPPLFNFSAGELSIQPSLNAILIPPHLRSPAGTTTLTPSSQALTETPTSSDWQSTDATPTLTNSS
An asterisk follows results filed as active; · = not tested or not shown; + = active, no number; ! = not confirmed by another sample.

SMILES	GSK3B inh	Hep lipid drop	LANA-H2A inh	TAG inh	STK33 kinase inh	GSK3 alpha inh
COc1cc(/C=N\Nc2nc3ccccc3[nH]2)cc(OC)c1OC	-1	·	-3	11	16	1
CCN(c1ccccc1)S(=O)(=O)c1ccc(OC)c(NC(=O)CNC)c1	1	·	-3	-6	0	-2
O=C(c1ccc(Br)cc1)c1cc([N+](=O)[O-])ccc1N1CCCCC1	2	·	-1	59*	-2	2
Cc1ccc(C2(C)NC(=O)N(CC(=O)N(Cc3ccccc3)C(C)(C)C)C2=O)cc1 (centres undefined)	3	-56	17*	·	1	-1
Nc1nccc(SCc2ccc(Cl)cc2Cl)n1	·	·	·	-2	·	·
Cc1ccc(Nc2cc(C)nc(N3CCOCC3)n2)cc1	3	·	-1	17	-2	-2
COc1cccc(-c2cc(NC=O)c3ncc(-c4cc(OC)c(OC)c(OC)c4)n3c2)c1	·	·	·	45	·	·
CC1(C)NC(C(=O)O)Cc2c1[nH]c1ccccc21 (centres undefined)	2	-12	7.0*	7	-1	4
NNC(=O)CSc1cccc2cccnc12	3	10	4	·	1	-1
CCN(CC(=O)Nc1ccc(N2CCOCC2)cc1)C(=O)COc1ccccc1OC	-1	4	10*	·	0	·
O=C(NC(Cc1ccccc1)C(=O)Oc1ccc2c(C(F)(F)F)cc(=O)oc2c1)OCc1ccccc1 (centres undefined)	3	8	175*	·	-1	1
CCOC(=O)NCCc1ccc(OC)cc1	2	2	-3	·	-4	-3
CC(=NNC(=S)N1CC2CCC(CC2)C1)c1cccc(C)n1	·	·	·	53*	·	·
S=C(NCc1ccccc1)Nc1ccc2cn[nH]c2c1	-18	-3	-2	-14	26*	23
CC(=O)N1C(C(=O)O)Cc2c([nH]c3ccccc23)C1(C)C (centres undefined)	-2	-6	0	·	0	-2
COc1cc2c(cc1NC(=O)COC(=O)[C@@H](NC(=O)c1ccccc1)C(C)C)oc1ccccc12	2	-12	25*	·	-2	-4
O=C(CCN1CCCO1)N1CCCC(N2CCN(c3ccccc3F)CC2)C1 (centres undefined)	-2	2	-1	·	-1	-3
Cc1cccc(NC(=O)c2cccc(NC3=NC4CS(=O)(=O)CC4S3)c2)c1 (centres undefined)	2	-9	0	19	-1	5
O=S(=O)(/N=C(\[O-])C[n+]1ccccc1)c1ccc(Cl)cc1	1	1	-3	-3	-2	·
CC(OC(=O)c1ccc(S(=O)(=O)NCc2ccco2)cc1)C(=O)Nc1ccccc1 (centres undefined)	·	·	14*	1	-1	0
C=CCn1c(SCC(=O)N2c3ccccc3Sc3ccccc32)nnc1-c1ccco1	0	-16	23*	-11	1	-1
CC(C)=CCc1c(O)ccc2c1OC(c1ccc(O)c(O)c1)CC2=O (centres undefined)	-50*	2	-3	·	3	76*
C/C(=N\NC(=S)NCCc1ccccc1)c1cccs1	-1	12	2	6	-1	0
Nc1nc(NCCCN2CCOCC2)nc(Nc2cccc(Cl)c2)c1[N+](=O)[O-]	-77*	-10	4	12	2	78*
O=C1c2cccc(Sc3ccccc3)c2C(=O)c2c(Sc3ccccc3)cccc21	2	12	4	78*	-1	0
SMILES	GSK3B inh	Hep lipid drop	LANA-H2A inh	TAG inh	STK33 kinase inh	GSK3 alpha inh
Cc1nn(C(C)C(=O)NCc2cccs2)c(=O)c2nn(-c3ccccc3)c(C)c12 (centres undefined)	1	-18	5	·	-2	2
Cc1ccc(S(=O)(=O)n2nccc2-c2c(-c3ccc(Cl)cc3)noc2C)cc1	5	-8	17*	-21	1	1
C=CC[C@@H](CC(=O)N[C@H](CO)Cc1ccccc1)C(=O)N[C@@H](COC(=O)[C@@H](CC=C)Cc1ccc(F)cc1)Cc1ccccc1	·	·	175*	27	0	-1
Cc1ccccc1NC(=S)Nc1ccc2cn[nH]c2c1	-8	-20	5	-2	19	18
O=C(O)c1ccc(Nc2nc(-c3cccnc3)nc3ccccc23)cc1	2	0	-2	·	7	61*
COc1ccc2c(c1)C(c1cccs1)=NNC(c1ccncc1)=N2	-6	0	-1	5	-1	2
CNS(=O)(=O)c1cccc(C(=O)OCC(=O)Nc2nc(OC)cc(OC)n2)c1	·	·	-12	-4	0	-2
COc1ccc(/C=C/C(=O)Nc2cc(S(=O)(=O)N3CCOCC3)ccc2C)cc1OC	1	-6	+	15	-2	-2
COC(=O)CSc1nnc(CCc2ccccc2)n1C	-1	-1	11*	-4	9	2
Cc1ncc(CO)c2c1Oc1nc(-c3ccccc3)nc(SCC(=O)N3CCOCC3)c1C2	1	-4	0	·	0	0
CCCCCCCCCCCCCCCC[n+]1ccc(/C=N/O)cc1	·	-100	13*	·	23	0
O=C(NC1CCN(C(=O)Nc2ccc(F)cc2)CC1)c1ccc(F)cc1	3	-12	0	·	0	1
CCN(CC)CCN(C(=O)c1ccc(S(=O)(=O)N(C)C2CCCCC2)cc1)c1nc2ccc(OC)cc2s1	-3	7	108*	20	-1	-1
CC(=O)c1cccc(NC(=S)NC(=O)c2ccccc2Cl)c1	3	1	7	·	-1	-4
O=C(CNC(=O)OCc1ccccc1)Oc1ccc2ccc(=O)oc2c1	6	6	-5	·	-1	0
COc1ccc(CN(C)C(=O)COC(=O)c2ccc3c(c2)OCO3)cc1OC	1	9	-4	12	0	·
Nc1nonc1-n1nnc(C(=O)N/N=C/c2ccccc2F)c1CN1CCOCC1	-34	·	1	·	0	9
C(=N\Nc1nc2ccccc2[nH]1)/c1cccc2nccnc12	3	-55	1	52*	1	-1
Cc1cc(C(=O)N2CCc3c([nH]c4ccccc34)C2c2cccc(Cl)c2)nn1C (centres undefined)	2	67*	1	8	0	-3
CN1CCN(C(=O)c2ccccc2NC(=O)c2ccc(C(C)(C)C)cc2)CC1	-4	-17	-3	3	-4	-1
CC1=C([N+](=O)[O-])C(c2ccccc2)C2=C(N1)c1ccccc1C2=O (centres undefined)	-3	-12	-2	60*	0	-5
COc1ccc(Cl)cc1NC(=O)NC(C)C	-5	-25	0	·	-1	0
Cc1ccc(-c2nn(CCC(=O)O)cc2/C=C\C(=O)c2ccc(Br)cc2)cc1	0	-5	-3	1	36*	6
Cc1onc(-c2ccccc2)c1C(=O)N1CCN(c2ccc([N+](=O)[O-])cc2)CC1	-3	-6	16*	-3	0	-2
